High-throughput results (PubChem)
PglD inh – C. jejuni PglD acetyltransferase inhibitors, primary screen, biochemical, DTNB colorimetric, single point. UDP-N-acetylbacillosamine N-acetyltransferase PglD (Campylobacter jejuni). purified PglD enzyme, DTNB colorimetric CoA detection. inhibition, % at 12.5 µM. hit rate 0.098% among 360,000; in the data active means inhibition above about 16%, passing the limit was not always enough
SR-BI HDL uptake – inhibitors of SR-BI mediated HDL lipid uptake, primary screen, ldlA[mSR-BI] cells, fluorescence, single point. Scavenger receptor class B member 1 (Mus musculus), Q61009. ldlA[mSR-BI] CHO cells, DiI-HDL uptake fluorescence, 3 h. inhibition, % at 12.5 µM. hit rate 0.96% among 320,000. AID 488896, 2010;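 active means mean replicate inhibition of at least 70% and a set share of replicates each scoring 70 or more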;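 further: 0% = median of neutral control wells and 100% = median of positive control wells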
SR-BI DiI-HDL act – activators of SR-BI mediated DiI-HDL uptake, primary screen, ldlA[mSR-BI] CHO cells, DiI fluorescence | 3 h; 100 = double the neutral-control signal | activation, % at 12.5 µM | hit rate 0.096% among 320,000 | AID 504775, 2011;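 active means mean replicate activation of at least 60% and every replicate at or above 60%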;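 further: 0% = median plate neutral-control signal and 100% = twice that signal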
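system = CHO ldlA[mSR-BI] cells, LDL receptor-null, SR-BI overexpressing | medium = Ham's F12 with 0.5% BSA, HEPES 25 mM, pH 7.4 | probe or stimulus = DiI-HDL 10 µg/mL | compound dosing = single-point compound dose | incubation = compound exposure 3 h, 37 °C | technique = DiI fluorescence, bottom read | read-out = cell-associated DiI fluorescence as measure of HDL uptake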
Env fusion inh – inhibitors of HIV-1 Env-driven cell-cell fusion, primary screen, HeLa-JRFL effector, CEM21 target cells, luciferase | inhibition, % at 12.3 µM | hit rate 1.1% among 360,000;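 active means mean replicate inhibition score of at least 50 and every replicate individually at or above 50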;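 further: 0% = plate neutral controls and 100% = maraviroc near 300 nM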
Rtt109 Vps75 – inhibitors of C. albicans Rtt109/Vps75 HAT, primary screen, biochemical, ThioGlo CoA-SH fluorescence, plate reader. purified Rtt109/Vps75, 4 h. Histone acetyltransferase RTT109 (Candida albicans (strain SC5314 / ATCC MYA-2876)), …. hit rate 0.16% among 330,000. inhibition, % at 34.9 µM. AID 540336, 2011;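 active means inhibition of at least 50% in every replicate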
Target sequence (Q5AAJ8 whole entry, looked up): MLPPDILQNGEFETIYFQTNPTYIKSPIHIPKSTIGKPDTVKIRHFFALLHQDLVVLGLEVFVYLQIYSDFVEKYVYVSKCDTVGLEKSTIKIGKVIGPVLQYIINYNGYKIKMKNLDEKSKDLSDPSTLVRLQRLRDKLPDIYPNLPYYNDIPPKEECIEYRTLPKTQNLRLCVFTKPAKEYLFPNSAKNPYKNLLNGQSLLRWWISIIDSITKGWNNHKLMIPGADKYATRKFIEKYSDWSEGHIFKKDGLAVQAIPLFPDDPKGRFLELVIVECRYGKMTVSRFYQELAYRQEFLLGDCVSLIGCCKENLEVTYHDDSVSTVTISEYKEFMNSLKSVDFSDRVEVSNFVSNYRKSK
Glyco luc inh – increase of ERlucT glycosylation luciferase signal, primary screen, N-linked glycosylation inhibitor project, D54 ERlucT cells, luminescence, set 2 | D54 ERlucT glycosylation luciferase reporter, 24 h; percent of 100 nM tunicamycin response | reporter increase, % at 12.5 µM | hit rate 0.23% among 360,000 | AID 588692, 2011;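 active means mean luciferase reporter signal, scaled so untreated is 0 and the glycosylation-blocking control 100, at or above a set limit in every replicate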;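 further: luciferase carries N-glycosylation sites so blocking glycosylation raises the light; 0% = median of neutral control wells and 100% = median of 100 nM tunicamycin wells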
An asterisk follows results filed as active; i = inactive; ? = inconclusive; / = no result given; + = active, no number; [ ] = another dose, or the depositor's remark. A selection: hits, their analogues and other compounds. The true share with any hit is near 1.9%.

SMILES | PglD inh | SR-BI HDL uptake | SR-BI DiI-HDL act | Env fusion inh | Rtt109 Vps75 | Glyco luc inh
COc1cccc(/C=C2\SC(=S)N(CCCC(=O)NC3=NCCS3)C2=O)c1 | -6 | 8 | -8 | 13 | -5 | 0
C=CCN1C(=O)/C(=C2/Sc3ccccc3N2CC)SC1=S | -1 | 27 | -27 | -352 | 3 | -2
COc1ccc(-c2oc3ccccc3c2C#Cc2cncn2C)cc1 | -4 | 79* | -79 | -9 | -9 | 14
Cc1cc(Cl)ccc1OCC(=O)NNC(=O)C1CSC2(C)CCC(=O)N12 (stereo not given) | -2 | -14 | 14 | 71* | -1 | 2
O=C(C[C@H]1CC[C@H](NC(=O)CN2CCOCC2)[C@H](CO)O1)NC1CCCCC1 | 2 | / | / | -16[16.7 µM] | / | /
CCCCCCC[C@@H](C/C=C/CCC(=O)N(C)C/C(=C/Cl)C/C(=C\C(=O)N1CC(OC)=CC1=O)OC)OC | -1 | / | / | -462 | 10 | 77*
COc1ccc(S(=O)(=O)Nc2ccc3c(c2)CC(=O)N([C@H](C)CO)C[C@H](C)[C@H](CN(C)Cc2ccncc2)O3)cc1 | 7 | / | / | / | / | /
COC(=O)c1cc(NC(=O)c2cccc(F)c2)cc(C(=O)OC)c1 | -2 | 78* | -78 | 0 | 1 | 3
Cc1cc(C)c2nc(Nc3nc(CSc4nc5ccccc5[nH]4)cc(=O)[nH]3)nc(C)c2c1 | / | / | / | 83* | 7 | 0
COc1ccc(-c2cc([N+](=O)[O-])ccc2OCC(=O)N(C)CC(=O)Nc2ccc(C)cc2)cc1 | 4 | 6 | -6 | 104* | -5 | 2
C=CCNC(=O)C1CCC(CNc2nc(=S)[nH]c3ccccc23)CC1 (stereo not given) | 0 | 9 | -9 | 4 | 1 | 5
COc1ccc(Nc2cc(C(=O)NC3CCCC3)c3ccccc3n2)c(OC)c1 | -2 | 88* | -88 | 4 | -2 | 0
C=CCNC(=O)[C@@H]1[C@H]2C(=O)O[C@H](c3ccccc3)[C@H](c3ccccc3)N2[C@H](c2ccc(OCCO)cc2)[C@@]12C(=O)Nc1ccc(C#CCCO)cc12 | / | / | / | -52[16.7 µM] | / | /
CC1(C)CC2(CC(c3ccccc3)c3ccc(O)cc3O2)NC(=S)N1 (stereo not given) | / | 72* | -72 | -27 | 11 | -1
COc1ccc(-c2cc(-c3cccs3)nc3sc(C#N)c(N)c23)cc1 | / | ? | -74 | 14 | -7 | 4
c1ccc2c(c1)oc1c(NCCN3CCOCC3)ncnc12 | 7 | -4 | 4 | -21 | -4 | -1
COc1cc2c(cc1[N+](=O)[O-])-c1ccc([N+](=O)[O-])cc1C2=NNC(N)=S | 0 | / | / | / | / | 0
Nn1c(SCCOc2ccccc2)nnc1-c1cccnc1 | 0 | -7 | 7 | -4 | -1 | 10
CN1C(=O)c2cc(NC(=O)Nc3ccccc3)ccc2OC[C@@H]2O[C@H](CC(=O)O)CC[C@@H]21 | 2 | / | / | 4[16.7 µM] | / | /
C[C@@H]1CCCCO[C@H](CN(C)S(=O)(=O)c2ccccc2)[C@H](C)CN([C@H](C)CO)C(=O)c2cc(NC(=O)Nc3cccc4ccccc34)ccc2O1 | 4 | / | / | -85[16.7 µM] | / | /
C[C@H]1CN([C@@H](C)CO)C(=O)CCCn2nncc2CO[C@H]1CN(C)Cc1ccc(C(F)(F)F)cc1 | / | / | / | 30[16.7 µM] | / | /
COc1ccc(NS(=O)(=O)c2ccc(C)c(C(=O)NNC(=O)c3ccccc3O)c2)cc1 | -2 | 97* | -97 | 0 | 3 | -1
Cc1cc(C)c2c(N)c3cccc(C)c3nc2n1 | / | 16 | -16 | -196 | i | 104*
O=C(NCc1cccnc1)c1c[nH]c2cc3c(cc2c1=O)OCCO3 | -2 | -143 | ? | 75* | 12 | -10
Cc1cc2oc(=O)cc(-c3ccccc3)c2c(C)c1-c1ccc(C#N)cc1 | -10 | 82* | -82 | -97 | 1 | -7
SMILES | PglD inh | SR-BI HDL uptake | SR-BI DiI-HDL act | Env fusion inh | Rtt109 Vps75 | Glyco luc inh
COc1ccc(NC(=O)c2ccc(Cl)c(S(=O)(=O)N3CCc4ccccc4C3)c2)cn1 | 5 | 40 | -40 | 92* | 8 | -4
Nc1ccc(C(=O)Nc2nc3ccccc3s2)cc1 | -5 | 15 | -15 | -448 | -14 | -15
O=C(c1cc([N+](=O)[O-])ccc1Cl)N1CCc2ccccc21 | -3 | 15 | -15 | 9 | -3 | 4
Cc1ccc(S(=O)(=O)NOCc2ccccc2)cc1 | -2 | -12 | 12 | 0 | -1 | -1
CCC(O)(CC)C(=O)NN(C(=O)Nc1csc2c1CCCC2)c1ccccc1 | -4 | 27 | -27 | 62* | -7 | 2
CCN(C(=O)COC(=O)c1ccccc1NCc1ccco1)c1c(N)n(Cc2ccccc2)c(=O)[nH]c1=O | -4 | 73* | -73 | / | -6 | 1
CCOC(=O)c1ccc(S(=O)(=O)N2CCC(C(=O)OCC)CC2)cc1 | 5 | -11 | 11 | / | -3 | 0
Cc1ccc(-c2ccc3c(c2)O[C@@H](CN(C)C(=O)Nc2ccc(F)cc2)[C@H](C)CN([C@@H](C)CO)S3(=O)=O)cc1 | 0 | / | / | -26[16.7 µM] | / | /
O=C(N/N=C/c1ccccc1)c1ccc(CN2C(=O)c3cccc4cccc2c34)cc1 | / | 7 | -7 | -28 | -9 | 4
CCC(CC)c1nnc(NC(=O)c2cccc(S(=O)(=O)N3CCc4ccccc43)c2)s1 | 1 | -22 | 22 | / | -3 | -1
Nc1cc(=O)[nH]c(SCCSc2ccccc2)n1 | -6 | 5 | -5 | 58* | 5 | 1
Cc1cc(C(=O)Nc2ccncc2)c(C)o1 | 2 | -11 | 11 | -52 | 51* | 3
COC(=O)Cn1c2ccccc2c2nc3ccccc3nc21 | -5 | 98* | -98 | -11 | 2 | 5
O=C(CN1CCN(Cc2ccccc2)CC1)NCc1ccc(Cl)cc1 | -3 | -2 | 2 | -28 | -4 | -1
CC(=O)c1ccc(C(=O)N2CCC(CO)(Cc3cccc(C(F)(F)F)c3)CC2)cc1 | / | 63 | -63 | 15 | -11 | 2
